Calls of active or inactive are those of the source. The calls are words filed in the database; no cut-off is given here.
Key:
[1] = target: T1, Corticotropin-releasing factor receptor 1 (Homo sapiens, UniProt P34998); assay: Displacement of [125I]CRF from human CRF1 receptor expressed in CHO-K1 cells after 2 hrs by gamma counter; type: cell-based
T1 sequence (P34998 whole entry): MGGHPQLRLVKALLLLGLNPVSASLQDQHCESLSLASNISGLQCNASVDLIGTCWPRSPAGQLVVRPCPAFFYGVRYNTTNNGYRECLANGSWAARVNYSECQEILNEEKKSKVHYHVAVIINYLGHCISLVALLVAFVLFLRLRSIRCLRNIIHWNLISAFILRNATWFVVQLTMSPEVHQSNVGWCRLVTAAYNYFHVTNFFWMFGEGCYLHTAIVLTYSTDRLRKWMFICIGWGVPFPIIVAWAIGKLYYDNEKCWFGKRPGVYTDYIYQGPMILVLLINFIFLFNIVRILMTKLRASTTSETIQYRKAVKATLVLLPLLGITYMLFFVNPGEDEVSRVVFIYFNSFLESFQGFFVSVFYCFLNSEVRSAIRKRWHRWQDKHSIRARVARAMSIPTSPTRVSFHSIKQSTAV
Outline: (§1)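 Crude membranes came from CRF1-expressing CHO-K1 cells, homogenized in 50 mmol/l Tris–HCl with 10 mmol/l MgCl2, 2 mmol/l EDTA and aprotinin, then spun at 10,000 g. Membranes were incubated 2 h at room temperature with 0.5 nmol/l 125I human/rat CRF (added solution) and test compound (1–10000 nmol/l). Bound ligand was separated by centrifugation and washed with PBS/0.01% Triton X-100, then counted by γ-counter. Nonspecific binding was defined with 1 µmol/l unlabeled CRF. IC50 was taken from concentration–response curves.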

[2] = target: T1, Corticotropin-releasing factor receptor 1; assay: Antagonist activity at human CRF1 receptor expressed in CHO-K1 cells assessed as CRF-stimulated cAMP accumulation by enzyme immunoassay; type: functional, cell-based; conditions: read-out: EC50 (the source's name)
Outline: (§2)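 CHO-K1 cells expressing CRF1 were seeded at 1 × 10^4 cells/well and incubated overnight, then washed twice with F-12. They were preincubated 10 min at 37 °C in F-12 containing 1 mmol/l IBMX. Test compound (1–10000 nmol/l) and 10 nmol/l CRF (final concentration not stated) were added, followed by 15 min at 37 °C. Cells were chilled and cAMP measured by enzyme immunoassay after blank subtraction. IC50 was taken from concentration–response curves.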

[3] = Cmax in rat at 1 mg/kg, po; conditions: in vivo
[4] = Volume of distribution at steady state in rat at 1 mg/kg, iv; type: ADME, organism-based; parameters: dose 1 mg/kg, route intravenous; conditions: in vivo, read-out: Vdss
Outline: (§3)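 Fasted male rats received a single 1 mg/kg dose, either iv in saline with 30% HP-β-CD or po in saline with 0.5% MC (n = 4 each). Jugular blood was taken by heparinized syringe (iv: 2 min–72 h; po: 1–72 h) and spun to plasma stored at −70 °C. AUC, Cmax, Tmax, T1/2, Vss and CL were derived from plasma concentration–time courses. F = dose-normalized AUCpo/AUCiv × 100.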

[5] = Oral bioavailability in rat at 1 mg/kg; type: ADME, organism-based; conditions: in vivo; outline: as §3
Rattus norvegicus [6] = assay: Anxiolytic activity against swin-stress-induced anxiety-like behavior in Sprague-Dawley rat assessed as increase in time spent in open arms at 10 mg/kg, po after 1 hr by plus-maze test; type: functional, organism-based; parameters: dose 10 mg/kg
Outline: (§4)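 Male Sprague-Dawley rats (230–280 g) received oral vehicle (0.5% MC) or compound 1 h before testing. They were forced to swim 120 s in 22 ± 2 °C water (25 cm deep) and dried. Each rat was placed at the maze centre facing a closed arm and video-tracked for 5 min. Time in and entries into open arms were scored. Non-stressed controls were included. Data are mean ± S.E., with n=16 per group. Dunnett test versus vehicle.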

[7] = Half life in rat at 1 mg/kg, iv; type: ADME, organism-based; parameters: dose 1 mg/kg, route intravenous; conditions: in vivo; outline: as §3
[8] = Half life in rat at 1 mg/kg, po; type: ADME, organism-based; parameters: dose 1 mg/kg, route oral; conditions: in vivo; outline: as §3
[9] = AUC (infinity) in rat at 1 mg/kg, po; type: ADME, organism-based; parameters: time infinity, dose 1 mg/kg, route oral; conditions: plasma
Outline: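 Fasted male rats dosed orally once at 1 mg/kg in saline with 0.5% MC (w/v). Heparinized jugular-vein blood was taken at 1, 2, 4, 6, 8, 24, 48 and 72 h. Plasma was obtained by centrifugation and kept at -70 °C. AUC came from the plasma concentration–time profile.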

[10] = target: T2, Corticotropin-releasing factor receptor 1 (Rattus norvegicus, UniProt P35353); assay: Displacement of [125I]CRF from rat CRF1 receptor expressed in CHO-K1 cells after 2 hrs by gamma counter; type: cell-based; conditions: in the assay text read “in brain membranes” for “expressed in CHO-K1 cells”; outline: as §1
T2 sequence (P35353 whole entry): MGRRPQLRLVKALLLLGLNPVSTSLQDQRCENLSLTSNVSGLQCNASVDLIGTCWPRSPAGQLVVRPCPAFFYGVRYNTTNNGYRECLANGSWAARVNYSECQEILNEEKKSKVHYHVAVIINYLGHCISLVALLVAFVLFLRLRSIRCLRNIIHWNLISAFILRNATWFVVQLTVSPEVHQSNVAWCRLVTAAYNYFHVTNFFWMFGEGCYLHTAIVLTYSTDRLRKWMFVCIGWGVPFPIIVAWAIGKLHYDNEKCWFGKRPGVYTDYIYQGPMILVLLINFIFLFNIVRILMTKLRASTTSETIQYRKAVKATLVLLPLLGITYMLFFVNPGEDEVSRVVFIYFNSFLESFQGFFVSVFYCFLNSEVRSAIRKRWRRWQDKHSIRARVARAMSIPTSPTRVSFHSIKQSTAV

[11] = Total clearance in rat at 1 mg/kg, iv; type: ADME, organism-based; parameters: dose 1 mg/kg, route intravenous; conditions: in vivo; outline: as §3
[12] = Tmax in rat at 1 mg/kg, po; type: ADME, organism-based; parameters: dose 1 mg/kg, route oral; conditions: in vivo; outline: as §3
[13] = target: T2, Corticotropin-releasing factor receptor 1; assay: Antagonist activity at rat CRF1 receptor expressed in CHO-K1 cells assessed as CRF-stimulated cAMP accumulation by enzyme immunoassay; type: functional, cell-based; outline: as §2
[14] = AUC (infinity) in rat at 1 mg/kg, iv; type: ADME, organism-based; parameters: time infinity, dose 1 mg/kg, route intravenous; conditions: plasma
Outline: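 Fasted male rats given a single 1 mg/kg intravenous dose in saline with 30% HP-β-CD (w/v). Heparinized jugular-vein blood was drawn pre-dose and at 2, 5, 15 and 30 min and 1, 2, 3, 4, 8, 24, 48 and 72 h. Plasma was separated by centrifugation and stored at -70 °C. AUC was derived from the plasma concentration–time course.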

Rattus norvegicus [15] = assay: Anxiolytic activity against swin-stress-induced anxiety-like behavior in po dosed Sprague-Dawley rat assessed as increase in time spent in open arms after 1 hr by plus-maze test; type: functional, organism-based; outline: as §4
Rattus norvegicus [16] = assay: Anxiolytic activity against swin-stress-induced anxiety-like behavior in Sprague-Dawley rat assessed as increase in time spent in open arms at 3 mg/kg, po after 1 hr by plus-maze test; type: functional, organism-based; parameters: dose 3 mg/kg; outline: as §4

| Compound | IC50 [1] | IC50 [2] | further results |
| --- | --- | --- | --- |
| CCC(CC)c1cc(C)n2nc(-c3ccc(OC)cc3C)n(C3CC3)c(=O)c12 | 5.7 nM | 3.7 nM | – |
| CCC(CC)c1cc(C)n2nc(-c3cnc(N(C)C)cc3C)c(C)cc12 | 7.4 nM | 11.5 nM | – |
| CCC(CC)c1cc(C)n2nc(-c3ccc(OC)cc3C)n(C(C)C)c(=O)c12 | 19.2 nM | 5.1 nM | – |
| CCC(CC)c1cc(C)n2nc(-c3ccc(OC)cc3C)[nH]c(=O)c12 | 149 nM | 688 nM | – |
| CCC(CC)c1cc(C)n2nc(-c3cnc(OC)cc3C)n(C)c(=O)c12 | 8.6 nM | 17.2 nM | – |
| CCOc1ccc(-c2nn3c(C)cc(C(CC)CC)c3cc2C)c(CC)c1 | 13.4 nM | 6.9 nM | – |
| CCC(CC)c1cc(C)n2nc(-c3ccc(N(C)C)nc3C)n(C)c(=O)c12 | 7.8 nM | 5.5 nM | – |
| COc1ccc(-c2nn3c(C)cc(C(C)C)c3c(=O)n2C)c(Cl)c1 | 8.7 nM | 7.4 nM | – |
| CCC(CC)c1cc(C)n2nc(-c3ccc(OC)cc3C)n(CC3CC3)c(=O)c12 | 3.3 nM | 5 nM | – |
| CCC(C)c1cc(C)n2nc(-c3ccc(N(C)C)nc3C)n(C)c(=O)c12 (centres undefined) | 81.2 nM | 36.5 nM | – |
| CCC(CC)c1cc(C)n2nc(-c3ccc(OC)cc3C)n(CCO)c(=O)c12 | – | 4.2 nM | – |
| CCC(C)c1cc(C)n2nc(-c3c(C)cc(OC)cc3C)n(C)c(=O)c12 (centres undefined) | 4.2 nM | 3.5 nM | – |
| CCC(CC)c1cc(C)n2nc(-c3ccc(OC)cc3C)c(C)cc12 | – | 4.9 nM | Activity (Rattus norvegicus [16]): Active |
| COc1cc(C)c(-c2nn3c(C)cc(C(C)C)c3c(=O)n2C)c(C)c1 | 13.1 nM | 4.5 nM | – |
| CCC(CC)c1cc(C)n2nc(-c3ccc(OC)cc3Cl)[nH]c(=O)c12 | 14.3 nM | 4 nM | – |
| CCC(CC)c1nc(C)n2nc(-c3ccc(OC)cc3C)c(C)cc12 | 122 nM | 566 nM | – |
| CCC(CC)c1nc(C)c2nc(-c3ccc(OC)cc3C)c(C)cn12 | 311 nM | – | – |
| CCC(CC)c1cc(C)n2nc(-c3ccc(OC)cc3C)n(CC(C)C)c(=O)c12 | 111 nM | 47.2 nM | – |
| Cc1nc(N(C)C)ccc1-c1nn2c(C)cc(C(C)C)c2c(=O)n1C | 131 nM | – | – |

The remaining compounds from weak to strong by IC50 [2], led by results:

| IC50 [1] | IC50 [2] | Compound | further results |
| --- | --- | --- | --- |
| 4.4 nM | 3.5 nM | CCC(CC)c1cc(C)n2nc(-c3ccc(OC)cc3Cl)n(CCO)c(=O)c12 | – |
| 16.6 nM | 3.3 nM | CCC(CC)c1cc(C)n2nc(-c3cc(C)c(C)cc3C)c(C)cc12 | – |
| – | 3.2 nM | CCC(CC)c1cc(C)n2nc(-c3cnc(OC(F)F)cc3C)n(C)c(=O)c12 | Cmax [3]: 21.5 ng/mL; Vd [4]: 2.95 L/kg; bioavailability [5]: 13.5%; Activity (Rattus norvegicus [6]): Active; half-life [7]: 4.3 h; half-life [8]: 2.4 h; AUC(0-inf) [9]: 70.2 ng·h/mL; IC50 [10]: 8.4 nM; clearance [11]: 34.7 mL/min/kg; Tmax [12]: 1 h; EC50 [13]: 2.6 nM; AUC(0-inf) [14]: 518 ng·h/mL; Activity (Rattus norvegicus [15]): Dose-dependent effect |
| 18.3 nM | 2.5 nM | CCC(CC)c1cc(C)n2nc(-c3cc4c(cc3C)OCO4)c(C)cc12 | – |
| 5 nM | 2.4 nM | CCC(C)c1cc(C)n2nc(-c3ccc(OC)cc3C)n(C)c(=O)c12 (centres undefined) | – |
| 8.9 nM | 1.9 nM | CCc1cc(OC)c(OC)cc1-c1nn2c(C)cc(C(CC)CC)c2cc1C | – |
| 11.6 nM | 1.8 nM | CCC(CC)c1cc(C)n2nc(-c3ccc(C)cc3C)c(C)cc12 | – |
| 2.6 nM | 1.7 nM | CCC(CC)c1cc(C)n2nc(-c3ccc(OC)cc3C)n(C)c(=O)c12 | – |
| 3.8 nM | 1.2 nM | CCC(CC)c1cc(C)n2nc(-c3ccc(OC)cc3Cl)n(C)c(=O)c12 | – |
| 9.7 nM | 1.2 nM | CCC(CC)c1cc(C)n2nc(-c3ccc(OC)cc3C)n(CC)c(=O)c12 | – |
| 3.8 nM | 1.1 nM | CCC(CC)c1cc(C)n2nc(-c3ccc(OC)nc3C)n(C)c(=O)c12 | – |
| 4.9 nM | 1.1 nM | CCC(C)c1cc(C)n2nc(-c3ccc(OC)cc3Cl)n(C)c(=O)c12 (centres undefined) | – |
| 5.9 nM | 1 nM | CCC(CC)c1cc(C)n2nc(-c3ccc(OC)cc3Cl)n(C3CC3)c(=O)c12 | – |
| 4.6 nM | 0.7 nM | CCC(CC)c1cc(C)n2nc(-c3ccc(OC)cc3Cl)n(CC)c(=O)c12 | – |
| 2 nM | 0.6 nM | CCC(CC)c1cc(C)n2nc(-c3c(C)cc(OC)cc3C)n(C)c(=O)c12 | – |
| 4.5 nM | 0.3 nM | CCC(CC)c1cc(C)n2nc(-c3ccc(OC(F)F)nc3C)n(C)c(=O)c12 | – |
